Results gathered from unrelated publications.
Protocols differ between the studies behind these lines.
Cell line: Vero
Effect on: cell growth or viability

SMILES | technique | concentration | time | measurement | value
CCCN(CCc1cccs1)[C@H]1CCc2c(O)cccc2C1 | resazurin | – | – | CC50 | 9.48 µM
CC1(F)CN(C(=O)Cn2c(=O)c(C(=O)NCc3ccc(Cl)cc3)cc3nc(N4CCNC4=O)cnc32)C1 | CCK-8 | – | 5 days | CC50 | > 40 µM
CN(C)c1ncnc2c1ncn2[C@@H]1O[C@H](CCl)[C@@H](NC(=O)[C@H](CSC(c2ccccc2)c2ccccc2)NC(=O)OC(C)(C)C)[C@H]1O | MTT | – | – | CC50 | > 100 µM
CN1CCN(c2cnc3c(cc(C(=O)NCc4ccc(Cl)cc4)c(=O)n3CC(=O)N3CC(C)(F)C3)n2)C1=O | CCK-8 | – | 5 days | CC50 | > 40 µM
COC(=O)COc1c(Cc2cc(C(C)(C)CC(C)(C)C)cc(-n3nc4ccccc4n3)c2OCC(=O)OC)cc(C(C)(C)CC(C)(C)C)cc1-n1nc2ccccc2n1 | MTT | 10 µM | 48 h | viability | 89.5%
O=C(NNC(=O)c1cc2ccccc2s1)c1ccc([N+](=O)[O-])o1 | MTT | – | 48 h | CC50 | 75 µM
CO[C@@]12[C@H](COC(N)=O)C3=C(C(=O)C(C)=C(N)C3=O)N1C[C@@H]1N[C@@H]12 | resazurin | – | – | CC50 | 0.39 µM
O=C(Cn1ccnc1[N+](=O)[O-])NCc1ccccc1 | MTT | – | – | CC50 | 142 µM
